The text below walks through data of ChEMBL document CHEMBL1141948, “Selective and orally bioavailable phenylglycine tissue factor/factor VIIa inhibitors” (Bioorg Med Chem Lett, 2005).

The species named for data set [1] is Homo sapiens. Nature of the data set: Ratio of activated partial thromboplastin time against prothrombin time (aPTT/PT). In kind it is functional.
Data set [2] deals with Trypsin (Homo sapiens, UniProt P07477+P07478+P35030). The experiment in a line: Binding affinity to trypsin. It counts as protein assay.
The target in data set [3] is T1, Coagulation factor X (Homo sapiens, UniProt P00742). The experiment in a line: Binding affinity to FXa.
Data set [4] concerns the target T1, Coagulation factor X. The experiment in a line: Activated partial thromboplastin time. It counts as functional. The method in brief:
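Human citrated plasma spiked with at least six inhibitor concentrations; intrinsic-pathway clotting started with Actin FS (ellagic acid in soy phosphatides). Clotting time read by turbidity. Concentration doubling control clotting time (EC50) obtained by fitting data to exponential regression.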

Data set [5] addresses Prothrombin (Homo sapiens, UniProt P00734). The experiment in a line: Binding affinity to thrombin.
Data set [6] concerns the target Coagulation factor VII/tissue factor (Homo sapiens) (UniProt P08709+P13726). The following applies: Plasma.
The target in data set [7] is Coagulation factor VII/tissue factor (Homo sapiens, UniProt P08709). Nature of the data set: Binding affinity to FVIIa/TF. In kind it is protein-complex assay.
The nature of data set [8]: Oral bioavailability in rat at 10.3 mg/kg. In kind it is ADME, organism-based. The following applies: in vivo.
The nature of data set [9]: Half life in rat administered with 10.3 mg/kg, po. Further details: dose 10.3 mg/kg, route oral. The following applies: in vivo. In kind it is ADME, organism-based.
Data set [10] is described as follows: Half life in rat administered with 3 mg/kg, iv. In kind it is ADME, organism-based. Further details: dose 3 mg/kg, route intravenous. The following applies: in vivo. The procedure, abridged: (§1)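 Rat pharmacokinetics with intravenous and oral dosing at the stated doses (mg/kg). Half-lives determined for iv and po routes; clearance (ml/min/kg), steady-state volume of distribution (l/kg) and oral bioavailability (%) derived.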

Data set [11] can be described thus: Volume of distribution in rat at 3 mg/kg. In kind it is ADME, organism-based. Further details: dose 3 mg/kg. The following applies: in vivo, read-out: Vdss. The method in brief: as §1
Data set [12] can be described thus: Clearance in rat at 3 mg/kg. It counts as ADME, organism-based. Further details: dose 3 mg/kg. The following applies: in vivo. The method in brief:
as §1

A short description of data set [13]: Half life in rat administered with 10 mg/kg, po. Further details: dose 10 mg/kg, route oral. In kind it is ADME, organism-based. The following applies: in vivo. The procedure, abridged: as §1
A short description of data set [14]: Half life in rat administered with 10 mg/kg, iv. In kind it is ADME, organism-based. Further details: dose 10 mg/kg, route intravenous. The following applies: in vivo. The method in brief:
as §1

Data set [15] in a line: Oral bioavailability in rat at 10 mg/kg. The following applies: in vivo. It counts as ADME, organism-based. The procedure, abridged: as §1
Data set [16] can be described thus: Oral bioavailability in rat at 6.1 mg/kg. In kind it is ADME, organism-based. The following applies: in vivo. The method in brief:
as §1

Data set [17] can be described thus: Half life in rat administered with 6.1 mg/kg, iv. In kind it is ADME, organism-based. Further details: dose 6.1 mg/kg, route intravenous. The following applies: in vivo. The procedure, abridged:
as §1

Data set [18] can be described thus: Volume of distribution in rat at 6.1 mg/kg. In kind it is ADME, organism-based. The following applies: in vivo, read-out: Vdss. Further details: dose 6.1 mg/kg. The method in brief: as §1
The nature of data set [19]: Clearance in rat at 6.1 mg/kg. In kind it is ADME, organism-based. Further details: dose 6.1 mg/kg. The following applies: in vivo. The procedure, abridged: as §1

T1 sequence (P00742 41-179 limits assumed): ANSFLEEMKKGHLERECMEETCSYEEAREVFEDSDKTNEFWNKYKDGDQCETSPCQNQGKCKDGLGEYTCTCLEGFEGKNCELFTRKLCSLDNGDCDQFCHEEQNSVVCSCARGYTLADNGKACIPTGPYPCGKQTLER
T1 sequence (P00742 235-488 limits assumed): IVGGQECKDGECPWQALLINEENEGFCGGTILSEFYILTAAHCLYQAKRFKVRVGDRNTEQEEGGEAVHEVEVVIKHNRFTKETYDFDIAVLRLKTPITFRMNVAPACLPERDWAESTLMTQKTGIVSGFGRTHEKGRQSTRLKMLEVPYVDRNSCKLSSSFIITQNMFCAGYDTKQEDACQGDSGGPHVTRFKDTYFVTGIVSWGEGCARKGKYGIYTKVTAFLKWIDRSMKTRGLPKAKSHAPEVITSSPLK
Chain of Coagulation factor VII/tissue factor (P08709 61-212 limits assumed): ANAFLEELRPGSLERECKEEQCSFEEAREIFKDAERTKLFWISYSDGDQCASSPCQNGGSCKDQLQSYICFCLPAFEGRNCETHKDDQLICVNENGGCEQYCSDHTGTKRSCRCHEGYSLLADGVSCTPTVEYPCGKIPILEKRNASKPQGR
Chain of Coagulation factor VII/tissue factor (P08709 213-466 limits assumed): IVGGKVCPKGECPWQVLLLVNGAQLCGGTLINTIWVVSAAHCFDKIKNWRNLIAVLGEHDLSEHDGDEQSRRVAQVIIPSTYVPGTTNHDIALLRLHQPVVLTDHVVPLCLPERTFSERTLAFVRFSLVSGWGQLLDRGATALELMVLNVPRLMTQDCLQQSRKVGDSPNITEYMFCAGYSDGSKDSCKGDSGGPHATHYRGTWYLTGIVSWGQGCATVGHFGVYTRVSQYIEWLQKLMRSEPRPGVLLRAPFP
Chain of Coagulation factor VII/tissue factor (P13726 33-295 partner limits assumed): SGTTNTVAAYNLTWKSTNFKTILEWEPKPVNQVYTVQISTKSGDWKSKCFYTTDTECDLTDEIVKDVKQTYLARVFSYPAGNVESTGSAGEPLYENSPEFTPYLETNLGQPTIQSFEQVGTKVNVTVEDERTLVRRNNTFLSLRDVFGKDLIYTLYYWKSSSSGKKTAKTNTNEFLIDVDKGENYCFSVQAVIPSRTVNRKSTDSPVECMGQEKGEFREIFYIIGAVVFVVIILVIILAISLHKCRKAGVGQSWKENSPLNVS

Take `CCOc1cc(OC2CCOCC2)cc(C(Nc2ccc(C(=N)N)cc2)C(=O)O)c1` (stereo unspecified): in data set [1], the Ratio was found to be 4.1. The inhibition constant (Ki) in data set [2] is 7 µM; in data set [3], 2.9 µM; in data set [5], over 6.6 µM; in [7], 0.14 µM. In [4], the 2aPTT worked out at 19.8 µM. The same compound yielded a 2PT in data set [6] of 4.8 µM.
As to `CCOc1cc(O[C@H]2CC[C@H](O)CC2)cc(C(Nc2ccc(C(=N)N)cc2)C(=O)O)c1` (stereo partly specified), the Ratio in data set [1] worked out at 5.4. Also, the inhibition constant Ki is 4 µM in [2], 12.2 µM in data set [3], 5.5 µM in [5] and 0.11 µM in [7]. The compound also registered a 2aPTT in data set [4] of 29.4 µM. The 2PT in data set [6] is 5.4 µM.
For `C#Cc1cc(OC2CCOCC2)cc(C(Nc2ccc(C(=N)N)cc2)C(=O)O)c1` (stereo unspecified), the Ratio in data set [1] was found to be 4.2. Moreover, the inhibitory constant (Ki) in data set [2] came to 1.9 µM; in data set [3] it was 2.9 µM; in [5] it was 4.7 µM; in [7], 0.038 µM. Further, in [4], the 2aPTT came to 14.3 µM. The same compound had a 2PT in [6] of 3.4 µM.
On to `CCOc1cc(O[C@@H]2CCOC2)cc(C(Nc2ccc(C(=N)N)cc2)C(=O)O)c1` (stereo partly specified), for which the inhibition constant Ki in data set [2] amounted to 9.9 µM; in [3], 9.1 µM; in data set [5], 11.3 µM. The 2aPTT in data set [4] was determined as 51.7 µM.
Taken in the same sequence, the figures for `CCc1cc(OC2CCOCC2)cc(C(Nc2ccc(C(=N)N)cc2)C(=O)O)c1` (stereo unspecified) were 4.8 µM, over 7.5 µM, 1.6 µM and 15.6 µM.
As for `CCOc1cc(-c2ccccc2)cc(C(Nc2ccc(C(=N)N)cc2)C(=O)O)c1` (stereo unspecified), the Ratio in data set [1] is 2. Moreover, the inhibition constant (Ki) was over 68 µM in data set [2], 1.4 µM in data set [3], 7.3 µM in data set [5] and 0.13 µM in data set [7]. The 2aPTT in data set [4] came to 69.9 µM. Moreover, in [6], the 2PT was found to be 35.6 µM.
For `COc1cc(C(Nc2ccc(C(=N)N)cc2)C(=O)O)ccc1OCc1ccccc1` (stereo unspecified), the Ki in data set [2] worked out at 0.31 µM; in data set [3] it was 0.73 µM; in data set [5] it was 0.074 µM; in [7], 0.061 µM. Also, the 2PT in data set [6] was 11.9 µM.
Regarding `CCOc1cc(OCC)cc(C(Nc2ccc(C(=N)NO)cc2)C(=O)O)c1` (stereo unspecified), the bioavailability in [8] was found to be 30%. The half-life in data set [9] is 5 h.
`CCOc1cc(O[C@H]2CCOC2)cc(C(Nc2ccc(C(=N)N)cc2)C(=O)O)c1` (stereo partly specified) showed a half-life in [10] of 1.4 h. Also, the Ki came to 7.3 µM in data set [2], 2.3 µM in data set [3] and 8.6 µM in [5]. Further, the Vd in [11] worked out at 0.5 L/kg. The compound also came in with a clearance in data set [12] of 0.342 L/h/kg. The compound further displayed a 2aPTT in data set [4] of 17.2 µM.
For `CCOc1cc(C(Nc2ccc(C(=N)N)cc2)C(=O)O)ccc1OCc1ccccc1` (stereo unspecified), the Ki in data set [2] worked out at 1 µM; in [3] it was 0.79 µM; in data set [5], 0.085 µM; in [7] it was 0.028 µM. The 2PT in data set [6] was 8.8 µM.
Consider `C#Cc1cc(O[C@H]2CCOC2)cc(C(Nc2ccc(C(=N)N)cc2)C(=O)O)c1` (stereo partly specified), for which the Ratio in data set [1] was found to be 3. Also, the Ki came to 5.4 µM in data set [2], 2.6 µM in data set [3], 9.5 µM in data set [5] and 0.065 µM in data set [7]. This compound registered a 2aPTT in data set [4] of 12.9 µM. For the same compound, the 2PT in data set [6] is 4.3 µM.
In the case of `CCOc1cc(OC2CCN(S(C)(=O)=O)CC2)cc(C(Nc2ccc(C(=N)N)cc2)C(=O)O)c1` (stereo unspecified), in data set [1], the Ratio was found to be 5.6. Further, the Ki was 3.5 µM in data set [2], 4.4 µM in [3], over 3.5 µM in data set [5] and 0.18 µM in data set [7]. Further, the 2aPTT in [4] is 26.9 µM. Also, the 2PT in [6] came to 4.8 µM.
For the compound `CCOC(=O)C(Nc1ccc(C(=N)NO)cc1)c1cc(OCC)cc(O[C@H]2CCOC2)c1` (stereo partly specified), the half-life in data set [13] was 4.1 h; in data set [14] it was 0.9 h. In [15], the bioavailability was 15%.
`CCOc1cc(OCC)cc(C(Nc2ccc(C(=N)N)cc2)C(=O)O)c1` (stereo unspecified) had a bioavailability in [16] of 2%. This compound showed a half-life in [17] of 2.9 h. In addition, the inhibition constant Ki is 16.9 µM in [2], 5.6 µM in data set [3] and over 35 µM in data set [5]. Also, in data set [18], the Vd is 0.3 L/kg. Besides, the clearance in data set [19] is 0.156 L/h/kg.
`CCOc1cc(OC2CCN(C)CC2)cc(C(Nc2ccc(C(=N)N)cc2)C(=O)O)c1` (stereo unspecified): the values for the inhibitory constant (Ki) in data set [2], in [3] and in data set [5] were 8.6 µM, 1.6 µM and 9.9 µM, respectively. The compound also showed a 2aPTT in data set [4] of 22.3 µM.
On to `CCOc1cc(-c2cccnc2)cc(C(Nc2ccc(C(=N)N)cc2)C(=O)O)c1` (stereo unspecified), for which the Ratio in data set [1] was 4.9. Also, the Ki in [2] came out at 8 µM; in data set [3], 2.2 µM; in data set [5], 10.2 µM; in data set [7], 0.51 µM. This compound also came in with a 2aPTT in data set [4] of 57.6 µM. The same compound had a 2PT in [6] of 11.8 µM.
Consider `C#Cc1cc(O[C@@H]2CCOC2)cc(C(Nc2ccc(C(=N)N)cc2)C(=O)O)c1` (stereo partly specified), for which the Ratio in data set [1] was determined as 3.7. Besides, the inhibitory constant (Ki) worked out at 6.6 µM in data set [2], 15.3 µM in [3], 8.8 µM in data set [5] and 0.129 µM in data set [7]. Moreover, the 2aPTT in [4] turned out to be 34 µM. Also, the 2PT in [6] was 9.1 µM.
Consider `CCOc1cc(O[C@H]2CCOC2)cc([C@@H](Nc2ccc(C(=N)N)cc2)C(=O)O)c1`, for which the Ki in data set [2] was 4.5 µM; in data set [3] it was 1.5 µM; in data set [5] it was 4.6 µM. In data set [4], the 2aPTT was 10.3 µM.
For `CCOC(=O)C(Nc1ccc(C(=N)NO)cc1)c1cc(OCC)cc(OCC)c1` (stereo unspecified), the half-life is 4.8 h in [13] and 3.5 h in data set [14]. The compound further had a bioavailability in data set [15] of 100%.
For the compound `C=Cc1cc(OC2CCOCC2)cc(C(Nc2ccc(C(=N)N)cc2)C(=O)O)c1` (stereo unspecified), the Ratio in [1] came out at 4. The inhibition constant Ki is 8.7 µM in data set [2], 13.3 µM in data set [3], 2.9 µM in data set [5] and 0.069 µM in [7]. Also, the 2aPTT in data set [4] turned out to be 23.7 µM. This compound also yielded a 2PT in data set [6] of 5.9 µM.
